According to ChEMBL document CHEMBL1133763, “Synthesis and immunosuppressive activity of novel prodigiosin derivatives” (J Med Chem, 2000):
≈ marks a conversion by molar mass, not a printed value.

Key:
[1] = species: Mus musculus; assay: The concentration inhibiting 50% cell proliferation of murine Splenocytes induced by the mitogen Concanavalin A of mice; assay type: functional
Summary of the method: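 Spleens from C57Bl/6 mice; splenocytes at 4 × 10^5 cells/well in triplicate with Con A 1.7 µg/mL and varying compound concentrations in complete RPMI 1640. 72 h at 37 °C, 5% CO2; [3H]thymidine 0.2 µCi/well during final 18 h; uptake counted by scintillation. IC50 from % inhibition of cpm versus control; mean ± SD of ≥3 experiments.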

[2] = tested on: B16; assay: Cytotoxicity, ability to inhibit viability of murine resting lymphocytes, murine B16 melanoma cells and human K562 erythroleukemia cells by 50% by […]; assay type: functional, cell-based; details: Mus musculus
Summary of the method: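 Murine resting lymphocytes (4 × 10^5 cells/well), murine B16 melanoma and human K562 cells (1 × 10^5 cells/well each) seeded in triplicate with a range of compound concentrations in complete RPMI 1640 (10% inactivated FCS); DMSO stocks at 2 mg/mL diluted at use. MTT added for last 4 h of 48 h culture; formazan dissolved in HCl–2-propanol, OD 570/690 nm; IC50 from % inhibition versus control.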

[3] = tested on: B16; assay: Selectivity index was evaluated; assay type: functional, Mus musculus
Summary of the method: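 Ratio of mean IC50 for MTT viability in K562, B16 and resting lymphocytes (averaged over the three) to IC50 for Con A-stimulated splenocyte proliferation.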

[4] = tested on: Mus musculus; assay: The Toxicity of compound was measured by DTH Assay on mice after giving compound daily by ip route for 6 days at different doses; assay type: organism-based; details: in vivo, 144 h
Summary of the method: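 Female C57Bl/6 mice, 8-9 weeks old, were primed iv with 1 × 10^5 SRBC and challenged in the footpad with 1 × 10^8 SRBC five days later. Compound in Cremophor ELP/ethanol (6.5:3.5 v:v) was given ip daily for 6 days from priming. Value is the minimal daily dose causing weight loss, hair ruffling or occasionally death, as mean ± SD of ≥3 experiments, 10 mice/group.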

[5] = tested on: Mus musculus; assay: Dose able to reduce by 50% the thickness increase compared to controls by DTH Assay on mice after daily dose by ip route for 6 days; assay type: functional; details: 144 h
Summary of the method: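 Female C57Bl/6 mice, 8-9 weeks, primed iv with 1 × 105 SRBC in saline; footpad challenge 5 days later with 1 × 108 SRBC. Compound in Cremophor ELP/ethanol (6.5:3.5) given ip daily for 6 days from priming day at several doses. Footpad swelling by dial micrometer 24 h post-challenge; ED50 = dose halving swelling increase; 10 animals/group, ≥3 experiments.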

Molecule `CCCCCCCCCCCC1=N/C(=C\c2[nH]c(-c3cc4cc(OC)ccc4[nH]3)cc2OC)C=C1` has an IC50 [1] of 0.128 µg/mL (≈ 0.27 µM) and an IC50 [2] greater than 1 µg/mL.
Molecule `COc1cc(-c2ccc[nH]2)[nH]c1/C=C1/C=CC(CCCCCC(=O)O)=N1` has an IC50 [1] greater than 1 µg/mL and an IC50 [2] greater than 1 µg/mL.
In the case of `CCCCCCCCCCCC1=N/C(=C\c2ccc(-c3ccc[nH]3)[nH]2)C=C1`, the IC50 [1] is reported as 0.4 µg/mL (≈ 1.1 µM), the IC50 [2] is reported as 1.22 µg/mL (≈ 3.34 µM) and the Selectivity index [3] is reported as 3.
With `CCCCCCCCCCCC1=N/C(=C\c2[nH]c(-c3ccc[nH]3)cc2OCC)C=C1` the IC50 [1] was 0.0018 µg/mL (≈ 0.00442 µM), the IC50 [2] was 0.193 µg/mL (≈ 0.474 µM) and the Selectivity index [3] was 107. It also gave a Toxicity [4] of 2 mg/kg and an ED50 [5] of 1.2 mg/kg.
With `CCCCCCCCCCCC1=N/C(=C\c2[nH]c(-c3cc4ccccc4[nH]3)cc2OC)C=C1` the IC50 [1] was 0.25 µg/mL (≈ 0.564 µM) and the IC50 [2] was greater than 1 µg/mL.
Molecule `COc1cc(-c2ccc[nH]2)[nH]c1/C=C1/C=CC(CCCCCCCC#N)=N1` has an IC50 [1] of 0.0162 µg/mL (≈ 0.0447 µM), an IC50 [2] of 0.235 µg/mL (≈ 0.648 µM) and a Selectivity index [3] of 14.
With `CCCCCCCCCCCC1=N/C(=C\c2[nH]c(-c3ccc[nH]3)cc2OCCCC)C=C1` the IC50 [2] was 1.51 µg/mL (≈ 3.47 µM), the Selectivity index [3] was 133 and the Toxicity [4] was 3 mg/kg. The ED50 [5] was 1.5 mg/kg.
Molecule `CCCCCCCCCCCC1=N/C(=C\c2[nH]c(-c3ccc[nH]3)cc2OCc2ccccc2)C=C1` has an IC50 [1] of 0.0242 µg/mL (≈ 0.0515 µM), an IC50 [2] of 3.74 µg/mL (≈ 7.96 µM) and a Selectivity index [3] of 155. It also gave a Toxicity [4] of 5 mg/kg and an ED50 [5] of 1.1 mg/kg.
For `CCCCCC1=N/C(=C\c2[nH]c(-c3ccc[nH]3)cc2OCc2ccccc2)C=C1`, the IC50 [1] was 0.0049 µg/mL (≈ 0.0127 µM), the IC50 [2] was 0.083 µg/mL (≈ 0.215 µM) and the Selectivity index [3] was 17.
`CCCCCCCCCCCC1=N/C(=C\c2[nH]c(-c3ccc[nH]3)cc2OCCC)C=C1` showed an IC50 [1] of 0.0056 µg/mL (≈ 0.0133 µM), an IC50 [2] of 0.322 µg/mL (≈ 0.764 µM) and a Selectivity index [3] of 58. It also gave a Toxicity [4] of 2 mg/kg and an ED50 [5] of 1 mg/kg.
In the case of `CCCCCCCCCCCC1=N/C(=C\c2[nH]c(-c3cccs3)cc2OCc2ccccc2)C=C1`, the IC50 [1] is reported as greater than 1 µg/mL and the IC50 [2] is reported as greater than 1 µg/mL.
`COc1cc(-c2ccc[nH]2)[nH]c1/C=C1/C=CC(CCCCCCO)=N1` was tested, and the IC50 [1] was 0.0564 µg/mL (≈ 0.166 µM), the IC50 [2] was 0.787 µg/mL (≈ 2.32 µM) and the Selectivity index [3] was 14.
Work on `COc1cc(-c2ccc[nH]2)[nH]c1/C=C1/C=CC(CCc2ccccc2)=N1` yielded an IC50 [1] of 0.0075 µg/mL (≈ 0.0218 µM), an IC50 [2] of 0.299 µg/mL (≈ 0.871 µM) and a Selectivity index [3] of 40.
For `C1=C(OCc2ccccc2)/C(=C/c2ccc[nH]2)N=C1c1ccc[nH]1`, the IC50 [1] was 0.0153 µg/mL (≈ 0.0485 µM), the IC50 [2] was 0.181 µg/mL (≈ 0.574 µM) and the Selectivity index [3] was 12.
`CCCCCCCCCCCC1=N/C(=C\c2[nH]c(-c3ccc[nH]3)cc2OC(C)C)C=C1` was tested, and the IC50 [1] was 0.0026 µg/mL (≈ 0.00617 µM), the IC50 [2] was 0.282 µg/mL (≈ 0.669 µM) and the Selectivity index [3] was 108.
In the case of `CCCCCCCC1=N/C(=C\c2[nH]c(-c3ccc[nH]3)cc2OCc2ccccc2)C=C1`, the IC50 [1] is reported as 0.0036 µg/mL (≈ 0.0087 µM), the IC50 [2] is reported as 0.178 µg/mL (≈ 0.43 µM) and the Selectivity index [3] is reported as 49.
Work on `COc1cc(-c2ccc[nH]2)[nH]c1/C=C1/C=CC(CCCCCC(=O)N2CCOCC2)=N1` yielded an IC50 [1] greater than 1 µg/mL and an IC50 [2] greater than 1 µg/mL.
`CCCCCCCCCCCC1=N/C(=C\c2[nH]c(-c3ccc[nH]3)cc2OC)C=C1` [UNDECYLPRODIGININE] gave an IC50 [1] of 0.002 µg/mL (≈ 0.00508 µM), an IC50 [2] of 0.106 µg/mL (≈ 0.269 µM) and a Toxicity [4] of 1 mg/kg. For the same molecule, the ED50 [5] was 0.6 mg/kg.
`CCCCCCCCCCCCCC1=N/C(=C\c2[nH]c(-c3ccc[nH]3)cc2OC)C=C1` showed an IC50 [1] of 0.0014 µg/mL (≈ 0.00332 µM), an IC50 [2] of 0.282 µg/mL (≈ 0.669 µM) and a Selectivity index [3] of 201. The Toxicity [4] was 1.5 mg/kg and the ED50 [5] was 0.8 mg/kg.
`CCCCCCCCCCCC1=N/C(=C\c2[nH]c(-c3ccc[nH]3)cc2O)C=C1` showed an IC50 [1] greater than 1 µg/mL and an IC50 [2] greater than 1 µg/mL.
`CCCCCCCCCCCC1=N/C(=C\c2[nH]c(-c3ccccc3)cc2OC)C=C1` gave an IC50 [1] greater than 1 µg/mL and an IC50 [2] greater than 1 µg/mL.
`COc1cc(-c2ccc[nH]2)[nH]c1/C=C1/C=CC(CCCCCCF)=N1` was tested, and the IC50 [1] was 0.0074 µg/mL (≈ 0.0217 µM), the IC50 [2] was 0.172 µg/mL (≈ 0.504 µM) and the Selectivity index [3] was 23.
In the case of `CCCCCCCCCCCCCCCC1=N/C(=C\c2[nH]c(-c3ccc[nH]3)cc2OC)C=C1`, the IC50 [1] is reported as 0.0163 µg/mL (≈ 0.0362 µM), the IC50 [2] is reported as 1.24 µg/mL (≈ 2.75 µM) and the Selectivity index [3] is reported as 76.
Molecule `CCCCCCCCCCC1=N/C(=C\c2[nH]c(-c3ccc[nH]3)cc2OC)C=C1` has an IC50 [1] of 0.0018 µg/mL (≈ 0.00474 µM), an IC50 [2] of 0.156 µg/mL (≈ 0.411 µM) and a Selectivity index [3] of 87.
Molecule `CCCCCCCCCCC1=N/C(=C\c2[nH]c(-c3ccc[nH]3)cc2OCc2ccccc2)C=C1` has an IC50 [1] of 0.013 µg/mL (≈ 0.0285 µM), an IC50 [2] of 0.97 µg/mL (≈ 2.13 µM) and a Selectivity index [3] of 75.
In the case of `CC1=N/C(=C\c2[nH]c(-c3ccc(C)[nH]3)cc2OCc2ccccc2)C=C1`, the IC50 [1] is reported as 0.0041 µg/mL (≈ 0.0119 µM) and the IC50 [2] is reported as 0.077 µg/mL (≈ 0.224 µM).
Molecule `COc1cc(-c2ccc[nH]2)[nH]c1/C=C1/C=CC(CCCCCCCCCCC(=O)O)=N1` has an IC50 [1] greater than 1 µg/mL and an IC50 [2] greater than 1 µg/mL.
`CCCCCC1=N/C(=C\c2[nH]c(-c3ccc[nH]3)cc2OC)C=C1` was tested, and the IC50 [1] was 0.02 µg/mL (≈ 0.0646 µM), the IC50 [2] was 0.079 µg/mL (≈ 0.255 µM) and the Selectivity index [3] was 4.
With `CCCCCCCCCCCC1=N/C(=C\c2[nH]c(-c3cc4cc(Cl)ccc4[nH]3)cc2OC)C=C1` the IC50 [1] was greater than 1 µg/mL and the IC50 [2] was greater than 1 µg/mL.
`COC(=O)CCCCCC1=N/C(=C\c2[nH]c(-c3ccc[nH]3)cc2OC)C=C1` showed an IC50 [1] greater than 1 µg/mL and an IC50 [2] greater than 1 µg/mL.
Work on `CCCCCCCCCCCCCC1=N/C(=C\c2[nH]c(-c3ccc[nH]3)cc2OCc2ccccc2)C=C1` yielded an IC50 [1] of 0.262 µg/mL (≈ 0.526 µM), an IC50 [2] of 2.78 µg/mL (≈ 5.59 µM) and a Selectivity index [3] of 11.
Molecule `CC1=N/C(=C\c2[nH]c(-c3ccc[nH]3)cc2OCc2ccccc2)C=C1` has an IC50 [1] of 0.0079 µg/mL (≈ 0.024 µM), an IC50 [2] of 0.083 µg/mL (≈ 0.252 µM) and a Selectivity index [3] of 10.
`COc1cc(-c2ccc[nH]2)[nH]c1/C=C1/C=C2CCCCC2=N1` was tested, and the IC50 [1] was 0.0185 µg/mL (≈ 0.0631 µM), the IC50 [2] was 0.12 µg/mL (≈ 0.409 µM) and the Selectivity index [3] was 6.
Work on `CCCCCCCC1=N/C(=C\c2[nH]c(-c3ccc[nH]3)cc2OC)C=C1` yielded an IC50 [1] of 0.0056 µg/mL (≈ 0.0166 µM) and a Selectivity index [3] of 29.
For `C1=C/C(=C/c2[nH]c(-c3ccc[nH]3)cc2OCc2ccccc2)N=C1Cc1ccccc1`, the IC50 [1] was 0.0065 µg/mL (≈ 0.016 µM), the IC50 [2] was 0.279 µg/mL (≈ 0.688 µM) and the Selectivity index [3] was 43.
Work on `C1=C/C(=C/c2[nH]c(-c3ccc[nH]3)cc2OCc2ccccc2)N=C1CC1CCCCC1` yielded an IC50 [1] of 0.0021 µg/mL (≈ 0.0051 µM), an IC50 [2] of 0.151 µg/mL (≈ 0.367 µM) and a Selectivity index [3] of 72.
`CCCCCCCCCCCC1=N/C(=C\c2[nH]c(-n3cncn3)cc2OC)C=C1` gave an IC50 [1] greater than 1 µg/mL and an IC50 [2] greater than 1 µg/mL.
For `CCCCCCCCCCCC1=N/C(=C\c2[nH]c(C(=O)NCC)cc2OC)C=C1`, the IC50 [1] was greater than 1 µg/mL and the IC50 [2] was greater than 1 µg/mL.
For `CCCCCCCCCCCC1=N/C(=C\c2[nH]c(-c3ccc(C(C)=O)[nH]3)cc2OC)C=C1`, the IC50 [1] was 0.1 µg/mL (≈ 0.23 µM) and the IC50 [2] was greater than 1 µg/mL.
